Tests used:
[1] = Selectivity ratio of CC50 for human TZM-bl cells to EC50 for HIV1 NL4-3 infected in human TZM-bl cells; assay type: toxicity, cell-based; settings: read-out: Ratio CC50/EC50
Procedure, shortened: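 The selectivity index is CC50/EC50 in TZM-bl cells against NL4-3. […] The highest concentration tested was 125 ng/mL.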

[2] = system: Human immunodeficiency virus 1; experiment: Antiviral activity against HIV1 NL4-3 infected in human TZM-bl cells after 2 days by luciferase-bright glo assay; assay type: functional, organism-based; settings: Human immunodeficiency virus 1, NL4-3, TZM-bl, 48 h
[3] = system: TZM; experiment: Cytotoxicity against human TZM-bl cells after 4 days by XTT assay; assay type: cell-based; settings: 96 h
[4] = system: MT4; experiment: Cytotoxicity against human MT4 cells after 5 days by MTT assay; assay type: cell-based; settings: mt4, 120 h
[5] = system: Human immunodeficiency virus 2; experiment: Antiviral activity against HIV2 ROD infected in human MT4 cells assessed as reduction in virus-induced cytopathic effect after 5 days by MTT assay; settings: Human immunodeficiency virus 2, ISOLATE ROD, MT4, 120 h
[6] = molecular target: Human immunodeficiency virus type 1 reverse transcriptase (Human immunodeficiency virus 1, UniProt Q72547); experiment: Inhibition of recombinant HIV1 reverse transcriptase using (DIG)-dUTP and biotin-labeled dNTPs as substrate after 1 hr by ELISA
[7] = system: Human immunodeficiency virus 1; experiment: Antiviral activity against HIV1 RES056 infected in human MT4 cells assessed as reduction in virus-induced cytopathic effect after 5 days by MTT assay; assay type: functional, organism-based; settings: Human immunodeficiency virus 1, RES056, MT4, 120 h
[8] = system: Human immunodeficiency virus 1; experiment: Antiviral activity against wild type HIV1 3B infected in human MT4 cells assessed as reduction in virus-induced cytopathic effect after 5 days by MTT assay; assay type: functional, organism-based; settings: Human immunodeficiency virus 1, 3B, MT4, 120 h

Work on `Cc1cc(C#N)cc(C)c1Oc1nc(N[C@H]2CCN(Cc3ccc(S(N)(=O)=O)cc3)C2)nc2ccsc12` yielded a selectivity ratio [1] of 2.2 and an EC50 [2] of 104 nM.
`Cc1cc(C#N)cc(C)c1Oc1nc(NC2CCCN(Cc3ccc(S(C)(=O)=O)cc3)CC2)nc2ccsc12` (stereo unspecified) showed a selectivity ratio [1] of 22, an EC50 [2] of 9.98 nM and a CC50 [3] of over 222 nM.
With `Cc1cc(C#N)cc(C)c1Oc1nc(NC2CCN(Cc3ccc(C(N)=O)cc3)CC2)nc2c1CCCC2` the CC50 [4] was over 233000 nM, the EC50 [5] was over 233000 nM and the IC50 [6] was 51 nM. It also gave an EC50 [7] of 291 nM and an EC50 [8] of 6 nM.
With `Cc1cc(C#N)cc(C)c1Oc1nc(NC2CCN(Cc3ccncc3)CC2)nc2c1CCC2` the CC50 [4] was over 274000 nM, the EC50 [5] was 138000 nM and the IC50 [6] was 73 nM. It also gave an EC50 [7] of 54.7 nM and an EC50 [8] of 1.8 nM.
`Cc1cc(C#N)cc(C)c1Oc1nc(NC2CCN(Cc3ccncc3)CC2)nc2c1SCC2` showed an EC50 [5] of 15700 nM, an IC50 [6] of 112 nM and an EC50 [7] of 46 nM. For the same molecule, the EC50 [8] was 2.6 nM.
Work on `Cc1cc(C#N)cc(C)c1Oc1nc(NC2CC3CCC(C2)N3Cc2ccncc2)nc2ccsc12` (stereo unspecified) yielded a selectivity ratio [1] of 1, an EC50 [2] of over 251 nM and a CC50 [3] of over 251 nM.
For `Cc1cc(C#N)cc(C)c1Oc1nc(N[C@H]2CCN(Cc3ccc(C(N)=O)cc3)C2)nc2ccsc12`, the selectivity ratio [1] was 4.5, the EC50 [2] was 55.7 nM and the CC50 [3] was over 250 nM.
For `Cc1cc(C#N)cc(C)c1Oc1nc(NC2CN(Cc3ccc(S(C)(=O)=O)cc3)C2)nc2ccsc12`, the selectivity ratio [1] was 1.1, the EC50 [2] was 207 nM and the CC50 [3] was over 240 nM.
`Cc1cc(C#N)cc(C)c1Oc1nc(NC2CCN(Cc3ccc(NS(C)(=O)=O)cc3)CC2)nc2c1CSC2` gave a CC50 [4] of over 257000 nM, an EC50 [5] of over 257000 nM and an IC50 [6] of 140 nM. The EC50 [7] was 5240 nM and the EC50 [8] was 11.2 nM.
`Cc1cc(C#N)cc(C)c1Oc1nc(NC2CCCN(Cc3ccncc3)CC2)nc2ccsc12` (stereo unspecified) showed a selectivity ratio [1] of 8, an EC50 [2] of 31.7 nM and a CC50 [3] of over 257 nM.
In the case of `Cc1cc(C#N)cc(C)c1Oc1nc(N[C@H]2CCN(Cc3ccc(S(C)(=O)=O)cc3)C2)nc2ccsc12`, the selectivity ratio [1] is reported as 4.6, the EC50 [2] is reported as 50.7 nM and the CC50 [3] is reported as over 234 nM.
`Cc1cc(C#N)cc(C)c1Oc1nc(NC2CCN(Cc3cccc(C(N)=O)c3)CC2)nc2c1COC2` showed an EC50 [5] of 209000 nM, an IC50 [6] of 91 nM and an EC50 [7] of 1030 nM. It also gave an EC50 [8] of 7.8 nM.
For `Cc1cc(C#N)cc(C)c1Oc1nc(NC2CN(Cc3ccc(C(N)=O)cc3)C2)nc2ccsc12`, the selectivity ratio [1] was 54, the EC50 [2] was 4.76 nM and the CC50 [3] was over 257 nM.
`Cc1cc(C#N)cc(C)c1Oc1nc(NC2CCCN(Cc3ccc(C(N)=O)cc3)CC2)nc2ccsc12` (stereo unspecified) showed a selectivity ratio [1] of 1, an EC50 [2] of over 237 nM and a CC50 [3] of over 237 nM.
For `Cc1cc(C#N)cc(C)c1Oc1nc(NC2CC3CCC(C2)N3Cc2ccc(S(N)(=O)=O)cc2)nc2ccsc12` (stereo unspecified), the selectivity ratio [1] was 1, the EC50 [2] was over 217 nM and the CC50 [3] was over 217 nM.
`Cc1cc(C#N)cc(C)c1Oc1nc(NC2CCN(Cc3ccc(S(C)(=O)=O)cc3)CC2)nc2c1SCCC2` gave a CC50 [4] of at least 3400 nM, an EC50 [5] of over 3400 nM and an EC50 [7] of 98.3 nM. For the same molecule, the EC50 [8] was 3.9 nM.
For `Cc1cc(C#N)cc(C)c1Oc1nc(N[C@@H]2CCN(Cc3ccc(S(N)(=O)=O)cc3)C2)nc2ccsc12`, the selectivity ratio [1] was 26, the EC50 [2] was 8.69 nM and the CC50 [3] was over 233 nM.
Work on `Cc1cc(C#N)cc(C)c1Oc1nc(NC2CCCN(Cc3ccc(S(N)(=O)=O)cc3)CC2)nc2ccsc12` (stereo unspecified) yielded an EC50 [2] of 2.2 nM and a CC50 [3] of over 222 nM.
`Cc1cc(C#N)cc(C)c1Oc1nc(NC2CCN(Cc3ccc(S(C)(=O)=O)cc3)CC2)nc2c1CCCC2` gave a CC50 [4] of over 266000 nM, an EC50 [5] of at least 163000 nM and an IC50 [6] of 89 nM. The EC50 [7] was 66.1 nM and the EC50 [8] was 8 nM.
Work on `Cc1cc(C#N)cc(C)c1Oc1nc(NC2CCN(Cc3ccc(S(N)(=O)=O)cc3)CC2)nc2c1CCCC2` yielded a CC50 [4] of over 228000 nM, an EC50 [5] of over 228000 nM and an IC50 [6] of 84 nM. The EC50 [7] was 667 nM and the EC50 [8] was 6 nM.

— ChEMBL document CHEMBL4368909, “Identification of Dihydrofuro[3,4- d]pyrimidine Derivatives as Novel HIV-1 Non-Nucleoside Reverse Transcriptase Inhibitors with Promising Antiviral Activities and Desirable Physicochemical Properties” (J Med Chem, 2019)
